Data set [1] relates to RAW264.7. The experiment in a line: Antiinflammatory activity in mouse RAW264.7 cells assessed as inhibition of LPS-induced NO production at 1 uM incubated for 10 mins prior to LPS-challenge measured after 18 hrs by Griess method relative to control. In kind it is functional. The procedure, abridged:
(§1)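 RAW264.7 cells (DMEM, 10% FBS, 37 °C, 5% CO2) seeded at 2.5 × 10^5 cells/well. After 6 h, nonadherent cells were washed off. Adherent cells were exposed to test compound for 10 min, then to LPS (E. coli 055:B5, final 10 µg/mL) for 18 h. Supernatant nitrite was measured by Griess reaction. Inhibition % = (A−B)/(A−C)×100, with C as the no-LPS control. IC50 was read graphically; N = 4, mean ± SEM. CAPE was the reference.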

For data set [2], the system named is RAW264.7. The experiment in a line: Antiinflammatory activity in mouse RAW264.7 cells assessed as inhibition of LPS-induced NO production at 10 uM incubated for 10 mins prior to LPS-challenge measured after 18 hrs by Griess method relative to control. The class given is functional. In a few lines: as §1
In data set [3] the test system is RAW264.7. The data set can be described thus: Antiinflammatory activity in mouse RAW264.7 cells assessed as inhibition of LPS-induced NO production at 30 uM incubated for 10 mins prior to LPS-challenge measured after 18 hrs by Griess method relative to control. In kind it is functional. In a few lines: as §1
The nature of data set [4]: Cytotoxicity against mouse RAW264.7 cells assessed as cell viability at 30 uM after 18 hrs by MTT assay. The conditions noted are these: read-out: Activity. In kind it is cell-based. In a few lines:
(§2)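 MTT viability assay. RAW264.7 cells seeded at 1.0 × 10^5 cells/well; after 6 h, nonadherent cells were washed off. Adherent cells were cultured with test compound for 18 h. MTT (5 mg/mL in PBS) was added for 2 h at 37 °C. Formazan was dissolved in isopropanol with 0.04 M HCl and OD read at 570 nm (reference 655 nm).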

In data set [5] the test system is RAW264.7. The data set can be described thus: Antiinflammatory activity in mouse RAW264.7 cells assessed as inhibition of LPS-induced NO production incubated for 10 mins prior to LPS-challenge measured after 18 hrs by Griess method. In kind it is functional, cell-based. In a few lines:
as §1

The subject of data set [6] is RAW264.7. The experiment in a line: Antiinflammatory activity in mouse RAW264.7 cells assessed as inhibition of LPS-induced NO production at 3 uM incubated for 10 mins prior to LPS-challenge measured after 18 hrs by Griess method relative to control.
Data set [7] in a line: Cytotoxicity against mouse RAW264.7 cells assessed as cell viability at 10 uM after 18 hrs by MTT assay. In kind it is cell-based. The following applies: read-out: Activity. The procedure, abridged: as §2
Data set [8] can be described thus: Cytotoxicity against mouse RAW264.7 cells assessed as cell viability at 3 uM after 18 hrs by MTT assay. In kind it is cell-based. The conditions noted are these: read-out: Activity. In a few lines: as §2

Turning to `CC[C@H](O)c1cc(=O)oc2c(C(=O)CC(C)C)c(O)c(C/C=C(\C)CCC=C(C)C)c(O)c12` [SURANGIN D], the inhibition at 1 µM in the data set with RAW264.7 [1] came out at 22.7%. In the data set with RAW264.7 [2], the inhibition at 10 µM was found to be 55.4%. The inhibition at 30 µM in the data set on RAW264.7 [3] was 74%. In addition, in data set [4], the viability at 18 h, 30 µM was 104%. The half-maximal inhibitory concentration (IC50) in the data set with RAW264.7 [5] was 6.2 µM. Further, the inhibition at 3 µM in the data set on RAW264.7 [6] came to 41.1%.
For the molecule `O=C(/C=C/c1ccc(O)c(O)c1)OCCc1ccccc1` [CAFFEIC ACID PHENETHYL ESTER], the inhibition at 1 µM with RAW264.7 [1] was determined as 5.4%. In addition, in the data set with RAW264.7 [2], the inhibition at 10 µM was determined as 98.4%. In addition, the inhibition at 30 µM in the data set on RAW264.7 [3] amounted to 100%. In data set [7], the viability at 18 h, 10 µM amounted to 76.4%. Moreover, the viability at 18 h, 30 µM in data set [4] came out at 15.6%. Besides, the IC50 in the data set with RAW264.7 [5] was 3.8 µM. Besides, the inhibition at 3 µM in the data set with RAW264.7 [6] is 45.7%.
Regarding `CCCC(=O)c1c(O)c(CC=C(C)C)c2oc(=O)cc(-c3ccccc3)c2c1O` [MAMMEA A/AC], in the data set with RAW264.7 [1], the inhibition at 1 µM came out at 0.6%. The inhibition at 10 µM with RAW264.7 [2] was 46.9%. For the same molecule, in the data set with RAW264.7 [3], the inhibition at 30 µM stood at 67.6%. Also, in data set [4], the viability at 18 h, 30 µM stood at 96.8%. Moreover, the half-inhibitory concentration (IC50) in the data set on RAW264.7 [5] came out at 13 µM. Moreover, in the data set on RAW264.7 [6], the inhibition at 3 µM was determined as 14.2%.
For the molecule `CCCC(=O)c1c(O)c(C/C=C(\C)CCC=C(C)C)c(O)c2c([C@@H](O)CC)cc(=O)oc12` [KAYEASSAMIN A], the inhibition at 1 µM in the data set on RAW264.7 [1] is 5%. Moreover, the inhibition at 10 µM in the data set with RAW264.7 [2] is 29.7%. Also, in the data set on RAW264.7 [3], the inhibition at 30 µM amounted to 56.6%. In data set [4], the viability at 18 h, 30 µM was found to be 82.4%. Further, in the data set on RAW264.7 [5], the IC50 is 26.6 µM. For the same molecule, in the data set with RAW264.7 [6], the inhibition at 3 µM came out at 15%.
On to `CCCC(=O)c1c(O)c2c(c3c([C@@H](O)CC)cc(=O)oc13)OC(C)(C)C=C2` [DEACETYLMAMMEA E/BC CYCLO D], for which, in the data set on RAW264.7 [1], the inhibition at 1 µM is 15.1%. Also, the inhibition at 10 µM in the data set on RAW264.7 [2] is 33.1%. Besides, the inhibition at 30 µM in the data set on RAW264.7 [3] is 62.3%. In addition, the viability at 18 h, 30 µM in data set [4] is 107%. The IC50 in the data set with RAW264.7 [5] worked out at 19.7 µM. Also, the inhibition at 3 µM with RAW264.7 [6] came to 20.2%.
In the case of `CCCC(=O)c1c2c(c3oc(=O)cc(-c4ccccc4)c3c1O)C=CC(C)(C)O2`, the inhibition at 10 µM with RAW264.7 [2] was determined as 9.4%. In the data set on RAW264.7 [3], the inhibition at 30 µM is 14.3%. Moreover, the IC50 with RAW264.7 [5] was above 30 µM.
For `CCC(C)C(=O)c1c(O)c(C/C=C(\C)CCC=C(C)C)c(O)c2c([C@H](CC)OC(C)=O)cc(=O)oc12` (stereo partly drawn) [SURANGIN B], the inhibition at 1 µM with RAW264.7 [1] was determined as 8.5%. In the data set with RAW264.7 [2], the inhibition at 10 µM is 74.3%. Also, the inhibition at 30 µM with RAW264.7 [3] worked out at 91.1%. Moreover, the viability at 18 h, 3 µM in data set [8] turned out to be 67.1%. Moreover, in data set [7], the viability at 18 h, 10 µM stood at 42.3%. The viability at 18 h, 30 µM in data set [4] came to 18.1%. For the same molecule, the half-maximal inhibitory concentration (IC50) with RAW264.7 [5] was found to be 5 µM. Moreover, the inhibition at 3 µM in the data set on RAW264.7 [6] was determined as 35.7%.
In the case of `CC[C@H](OC(C)=O)c1cc(=O)oc2c(C(=O)CC(C)C)c(O)c(C/C=C(\C)CCC=C(C)C)c(O)c12` [MAMMEASIN B], the inhibition at 1 µM in the data set with RAW264.7 [1] turned out to be 0.6%. In the data set with RAW264.7 [2], the inhibition at 10 µM turned out to be 64.7%. Moreover, the inhibition at 30 µM in the data set on RAW264.7 [3] amounted to 88.2%. For the same molecule, the viability at 18 h, 3 µM in data set [8] amounted to 60.3%. In data set [7], the viability at 18 h, 10 µM was found to be 20.2%. In addition, the viability at 18 h, 30 µM in data set [4] was found to be 13.6%. The concentration for half-maximal inhibition (IC50) with RAW264.7 [5] stood at 6.4 µM. Moreover, the inhibition at 3 µM in the data set on RAW264.7 [6] amounted to 31.1%.
As for `CCCC(=O)c1c2c(c3oc(=O)cc(CCC)c3c1O)C=CC(C)(C)O2`, the inhibition at 10 µM in the data set with RAW264.7 [2] was 9.9%. In addition, the inhibition at 30 µM in the data set with RAW264.7 [3] stood at 13.8%. Besides, the IC50 in the data set with RAW264.7 [5] was above 30 µM.

The values above are taken from ChEMBL document CHEMBL2062365, “Suppressive effects of coumarins from Mammea siamensis on inducible nitric oxide synthase expression in RAW264.7 cells” (Bioorg Med Chem, 2012).
